Results from different studies.
OGT: UDP-N-acetylglucosamine--peptide N-acetylglucosaminyltransferase 110 kDa subunit (OGT, Homo sapiens, UniProt O15294)
OPRD1: Delta-type opioid receptor (OPRD1, Homo sapiens, UniProt P41143)
HTR3A: 5-hydroxytryptamine receptor 3A (HTR3A, Homo sapiens, UniProt P46098)
ADRA2A: Alpha-2A adrenergic receptor (ADRA2A, Homo sapiens, UniProt P08913)
gag-pol reverse transcriptase: Gag-Pol polyprotein, reverse transcriptase (gag-pol, Human immunodeficiency virus 1, UniProt P03366)

With `CC[C@H](C)[C@H](NC(=O)[C@H](CO)NC(=O)[C@H](Cc1ccc(O)cc1)NC(=O)[C@H](CCCCN)NC(=O)[C@@H]1CCCN1C(=O)[C@H](CCSC)NC(=O)[C@H](Cc1ccccc1)NC(=O)[C@H](CCSC)NC(=O)[C@@H](NC(=O)[C@@H]1CCCN1C(=O)[C@H](Cc1ccccc1)NC(=O)[C@H](CC(=O)O)NC(=O)CNC(=O)[C@H](CCCCN)NC(=O)[C@@H](N)CCCCN)C(C)C)C(=O)N[C@H](C(=O)N[C@@H](Cc1ccccc1)C(=O)O)[C@@H](C)CC` the IC50 was 5.3 µM (OGT; enzyme activity, inhibitor, fluorescence).
For `CCC[C@H](CNC)NC[C@@H](CCC)NCC1CCC(C)CC1` (stereo partly shown), the IC50 was greater than 10 µM (OPRD1; cell-free assay).
For `CC(C)Cc1ccc([C@@H](C)C(=O)O)cc1`, the IC50 was roughly 6000 µM (Histone acetyltransferase p300 (EP300, Homo sapiens, UniProt Q09472); enzyme activity, inhibitor, mobility shift).
For `Nc1c(S(=O)(=O)O)cc(Nc2ccc(Nc3nc(Cl)nc(Nc4cccc(S(=O)(=O)O)c4)n3)c(S(=O)(=O)O)c2)c2c1C(=O)c1ccccc1C2=O`, the IC50 was 1.89 µM (P2X purinoceptor 2 (P2RX2, Homo sapiens, UniProt Q9UBL9); calcium signal, antagonist).
For `CNC[C@H](Cc1ccc(O)cc1)N1CCN(CCc2cccc(C)c2)[C@@H](C(C)C)C1`, the IC50 was greater than 10 µM (OPRD1; cell-free assay).
`C[C@H](N)Cn1ncc2ccc3c(c21)CCCO3` gave an IC50 of 31.7 µM (HTR3A; ligand displacement, radioligand).
For `CC[C@H](C)[C@H](NC(=O)[C@H](CO)NC(=O)[C@H](Cc1ccc(O)cc1)NC(=O)[C@H](CCCCN)NC(=O)[C@@H]1CCCN1C(=O)[C@H](CCSC)NC(=O)[C@@H](N)Cc1ccccc1)C(=O)N[C@H](C(=O)N[C@@H](Cc1ccccc1)C(=O)O)[C@@H](C)CC`, the IC50 was 120 µM (OGT; enzyme activity, inhibitor, fluorescence).
For `CC(CCc1ccccc1)NC(C)C(O)c1ccc(O)cc1` (stereo not shown), the IC50 was 18.6 µM (ADRA2A; calcium signal, antagonist).
With `CNC[C@@H](Cc1ccc(O)cc1)N1CCN(CCC2CC3CCC2C3)CC1` (stereo partly shown) the IC50 was greater than 10 µM (OPRD1; cell-free assay).
For `Cc1cn([C@H]2CC[C@@H](OC(C(=O)O)C(=O)O)C2)c(=O)[nH]c1=O`, the IC50 was greater than 640 µM (gag-pol reverse transcriptase; enzyme activity, inhibitor, radiometric).
The IC50 of `Cc1c(O)c(O)cc2c1CC=C1[C@@]2(C)CC[C@@]2(C)[C@@H]3C[C@](C)(C(=O)O)CC[C@]3(C)CC[C@]12C` is reported as 0.057 µM (Androgen receptor (AR, Homo sapiens, UniProt P10275); ligand displacement in cells, radioligand).
The IC50 of `CCC[C@H](CN[C@H](CNC)Cc1ccc(O)cc1)NCC1CCC(C)CC1` (stereo partly shown) is reported as greater than 10 µM (OPRD1; cell-free assay).
With `CN1CCC(=C2c3ccccc3CCc3sccc32)CC1` the IC50 was 7.25 µM (ADRA2A; calcium signal, antagonist).
`Cc1cc(C)nc(Nc2ncc(C(=O)NCCc3c(C)[nH]c4ccccc34)cn2)c1` gave an IC50 of 11 µM (Cytochrome P450 2C19 (CYP2C19, Homo sapiens, UniProt P33261); enzyme activity, inhibitor; human, liver microsomes).
The IC50 of `Cc1cc(/C=C/C#N)cc(C)c1Nc1ccnc(Nc2ccc(C#N)cc2)n1` is reported as 0.0214 µM (gag-pol reverse transcriptase; enzyme activity, inhibitor).
`CC(C)CCN1CCN([C@@H](CNCc2ccccc2)C(C)C)C[C@H]1C(C)C` gave an IC50 of greater than 10 µM (OPRD1; cell-free assay).
For `CCN(CC)C(=O)C1CN2CCc3cc(OC)c(OC)cc3C2CC1OC(C)=O` (stereo not shown), the IC50 was 0.825 µM (ADRA2A; ligand displacement, radioligand).
`CC(C)[C@H](CNCc1ccccc1)N1CCN(CCC2CC3CCC2C3)[C@@H](Cc2ccccc2)C1` (stereo partly shown) has an IC50 of greater than 10 µM (OPRD1; cell-free assay).
`CCOC(=O)c1cncn1[C@H](C)c1ccc(C2(C(F)(F)F)N=N2)cc1` gave an IC50 of 9 µM (HTR3A; ion current, two-electrode voltage clamp; oocytes).
